Experimental data taken from ChEMBL document CHEMBL1287796, “Discovery of new chemotype dipeptidyl peptidase IV inhibitors having (R)-3-amino-3-methyl piperidine as a pharmacophore” (Bioorg Med Chem Lett, 2010).
pIC50: −log10 of the molar value. The source made the active and inactive calls. No cut-off for these calls is given here.

What was measured:
[1] = target: Dipeptidyl peptidase 9 (Homo sapiens, UniProt Q86TI2); assay: Inhibition of DPP9
[2] = target: Dipeptidyl peptidase 8 (Homo sapiens, UniProt Q6V1X1); assay: Inhibition of DPP8
[3] = tested on: Liver microsomes; assay: Metabolic stability in human liver microsomes at 10 uM after 39 mins; assay type: ADME, Microsome; settings: 0.5 h, in the assay text read “30 mins” for “39 mins”
Summary of the method: (§1)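 Compound incubated for 30 min with hepatic microsomes (human or rat) plus NADPH. Metabolic stability is expressed as clearance in ml/min/mg protein.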

[4] = tested on: Liver microsomes; assay: Metabolic stability in rat liver microsomes at 10 uM after 39 mins; assay type: ADME, Microsome; settings: 0.5 h, in the assay text read “30 mins” for “39 mins”; summary of the method: as §1
[5] = target: Cytochrome P450 3A4 (Homo sapiens, UniProt P08684); assay: Inhibition of CYP3A4 in human liver microsomes after 10 mins; assay type: ADME, Microsome
Summary of the method: (§2)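 Human liver microsomes incubated with test compound and NADPH for 10 min; CYP isoform inhibition reported as IC50.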

[6] = target: T1, Cytochrome P450 1A2 (Homo sapiens, UniProt P05177); assay: Inhibition of CYP1A2 in human liver microsomes after 10 mins; assay type: ADME, Microsome; summary of the method: as §2
T1 sequence (P05177 whole entry): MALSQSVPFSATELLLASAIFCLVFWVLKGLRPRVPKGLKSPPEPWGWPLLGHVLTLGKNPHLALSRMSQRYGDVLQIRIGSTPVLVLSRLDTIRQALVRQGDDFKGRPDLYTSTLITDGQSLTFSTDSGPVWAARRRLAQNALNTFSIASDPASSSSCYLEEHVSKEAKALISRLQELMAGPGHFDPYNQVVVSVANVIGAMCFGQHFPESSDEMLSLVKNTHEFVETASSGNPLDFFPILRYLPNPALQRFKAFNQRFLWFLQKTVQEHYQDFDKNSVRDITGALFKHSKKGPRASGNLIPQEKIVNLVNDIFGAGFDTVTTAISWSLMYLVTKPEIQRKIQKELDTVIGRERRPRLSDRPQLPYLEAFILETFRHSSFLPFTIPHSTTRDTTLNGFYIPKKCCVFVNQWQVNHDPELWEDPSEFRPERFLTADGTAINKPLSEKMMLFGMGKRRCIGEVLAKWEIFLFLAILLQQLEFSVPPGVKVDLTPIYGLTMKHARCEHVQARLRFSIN

[7] = target: Cytochrome P450 2D6 (Homo sapiens, UniProt P10635); assay: Inhibition of CYP2D6 in human liver microsomes after 10 mins; assay type: ADME, Microsome; summary of the method: as §2
[8] = Lipophilicity, log P of the compound; assay type: physicochemical; settings: octanol/water
[9] = Tmax in rat at 1 mg/kg, iv and 10 mg/kg, po; assay type: ADME, organism-based; settings: in vivo
[10] = Volume of distribution at steady state in rat at 1 mg/kg, iv; assay type: ADME, organism-based; set-up: dose 1 mg/kg, route intravenous; settings: in vivo, read-out: Vdss
[11] = Clearance in rat at 1 mg/kg, iv; assay type: ADME, organism-based; set-up: dose 1 mg/kg, route intravenous; settings: in vivo
[12] = Protein binding in human serum; assay type: ADME, cell-free; settings: read-out: PB (converted)
[13] = Half life in rat at 10 mg/kg, po; assay type: ADME, organism-based; set-up: dose 10 mg/kg, route oral; settings: in vivo
[14] = organism: Rattus norvegicus; settings: Zucker-Fatty, 1 mg/kg
[15] = Oral bioavailability in rat at 10 mg/kg; assay type: ADME, organism-based; settings: in vivo
[16] = organism: Rattus norvegicus; settings: Zucker-Fatty, 1 mg/kg; remark: listed apart in the source

Sequence of Cytochrome P450 2D6 (P10635 whole entry): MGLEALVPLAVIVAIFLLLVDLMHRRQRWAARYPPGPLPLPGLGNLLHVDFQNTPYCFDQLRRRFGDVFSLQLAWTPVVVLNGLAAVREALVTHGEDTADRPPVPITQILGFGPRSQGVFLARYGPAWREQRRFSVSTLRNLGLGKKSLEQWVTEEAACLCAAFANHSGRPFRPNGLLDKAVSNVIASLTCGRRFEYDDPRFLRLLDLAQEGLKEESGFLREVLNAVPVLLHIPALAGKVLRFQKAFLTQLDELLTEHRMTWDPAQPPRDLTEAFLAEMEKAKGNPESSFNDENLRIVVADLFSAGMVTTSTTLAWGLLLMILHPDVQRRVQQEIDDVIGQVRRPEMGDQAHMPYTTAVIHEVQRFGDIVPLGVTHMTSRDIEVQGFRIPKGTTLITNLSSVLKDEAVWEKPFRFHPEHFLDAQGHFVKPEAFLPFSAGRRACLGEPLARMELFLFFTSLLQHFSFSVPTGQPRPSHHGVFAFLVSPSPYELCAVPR
Sequence of Cytochrome P450 3A4 (P08684 whole entry, canonical isoform): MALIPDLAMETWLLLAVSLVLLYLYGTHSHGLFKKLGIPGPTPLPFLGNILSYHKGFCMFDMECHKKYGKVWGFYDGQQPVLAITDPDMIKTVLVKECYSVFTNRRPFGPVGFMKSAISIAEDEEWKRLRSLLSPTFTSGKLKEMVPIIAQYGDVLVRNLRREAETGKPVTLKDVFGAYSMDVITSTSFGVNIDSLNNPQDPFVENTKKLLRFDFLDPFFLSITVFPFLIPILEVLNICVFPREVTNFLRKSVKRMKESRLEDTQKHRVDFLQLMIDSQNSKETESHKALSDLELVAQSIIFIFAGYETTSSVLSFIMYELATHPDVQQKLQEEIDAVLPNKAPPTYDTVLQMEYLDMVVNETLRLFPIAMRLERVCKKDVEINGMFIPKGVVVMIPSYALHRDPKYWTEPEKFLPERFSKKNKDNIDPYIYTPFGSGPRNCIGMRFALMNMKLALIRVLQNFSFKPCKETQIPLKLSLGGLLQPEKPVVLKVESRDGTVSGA
Sequence of Dipeptidyl peptidase 8 (Q6V1X1 whole entry): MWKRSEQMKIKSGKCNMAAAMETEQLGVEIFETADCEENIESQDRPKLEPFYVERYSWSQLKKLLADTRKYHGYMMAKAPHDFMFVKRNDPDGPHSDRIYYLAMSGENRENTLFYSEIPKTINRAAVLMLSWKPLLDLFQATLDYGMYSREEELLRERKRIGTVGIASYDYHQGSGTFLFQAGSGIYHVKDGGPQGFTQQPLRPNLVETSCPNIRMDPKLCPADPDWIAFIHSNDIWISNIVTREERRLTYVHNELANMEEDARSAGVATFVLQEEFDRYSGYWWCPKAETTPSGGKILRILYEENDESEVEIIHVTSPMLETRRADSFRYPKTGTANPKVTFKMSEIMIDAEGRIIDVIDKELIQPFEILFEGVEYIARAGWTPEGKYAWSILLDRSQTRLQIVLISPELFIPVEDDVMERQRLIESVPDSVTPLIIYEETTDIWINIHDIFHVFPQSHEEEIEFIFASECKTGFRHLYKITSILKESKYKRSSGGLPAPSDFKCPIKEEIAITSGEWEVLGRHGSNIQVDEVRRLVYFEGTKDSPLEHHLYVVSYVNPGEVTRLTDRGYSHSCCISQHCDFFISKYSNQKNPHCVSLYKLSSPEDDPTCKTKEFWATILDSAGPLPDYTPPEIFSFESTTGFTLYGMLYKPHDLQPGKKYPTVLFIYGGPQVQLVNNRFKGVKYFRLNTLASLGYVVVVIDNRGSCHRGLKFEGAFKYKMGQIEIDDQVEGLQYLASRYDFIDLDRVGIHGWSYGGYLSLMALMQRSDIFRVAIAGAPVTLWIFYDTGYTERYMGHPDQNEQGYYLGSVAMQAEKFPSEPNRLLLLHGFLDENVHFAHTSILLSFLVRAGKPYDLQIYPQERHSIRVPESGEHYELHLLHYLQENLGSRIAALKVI
Sequence of Dipeptidyl peptidase 9 (Q86TI2 whole entry): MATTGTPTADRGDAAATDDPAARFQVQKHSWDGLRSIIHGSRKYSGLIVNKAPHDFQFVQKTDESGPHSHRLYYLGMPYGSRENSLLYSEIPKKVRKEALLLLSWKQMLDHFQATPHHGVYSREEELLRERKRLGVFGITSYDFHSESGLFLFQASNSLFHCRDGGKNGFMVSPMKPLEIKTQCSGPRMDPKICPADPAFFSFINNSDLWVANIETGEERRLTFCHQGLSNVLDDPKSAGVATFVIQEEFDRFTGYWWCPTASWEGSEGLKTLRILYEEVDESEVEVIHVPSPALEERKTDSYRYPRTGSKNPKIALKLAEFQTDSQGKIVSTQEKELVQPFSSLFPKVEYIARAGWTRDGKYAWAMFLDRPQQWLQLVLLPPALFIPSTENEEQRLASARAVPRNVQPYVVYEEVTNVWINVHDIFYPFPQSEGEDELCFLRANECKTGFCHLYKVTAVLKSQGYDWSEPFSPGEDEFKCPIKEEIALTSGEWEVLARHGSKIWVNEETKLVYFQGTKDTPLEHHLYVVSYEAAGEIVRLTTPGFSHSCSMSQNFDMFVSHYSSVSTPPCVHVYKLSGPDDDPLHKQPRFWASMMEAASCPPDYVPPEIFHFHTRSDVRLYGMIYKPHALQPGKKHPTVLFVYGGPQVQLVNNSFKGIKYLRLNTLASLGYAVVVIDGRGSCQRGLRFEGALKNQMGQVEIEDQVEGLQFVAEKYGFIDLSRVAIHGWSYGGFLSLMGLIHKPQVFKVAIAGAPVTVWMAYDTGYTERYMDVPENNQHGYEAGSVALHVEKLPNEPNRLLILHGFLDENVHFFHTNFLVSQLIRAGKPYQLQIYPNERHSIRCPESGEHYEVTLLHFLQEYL

Structure (SMILES)	pIC50 [1]	pIC50 [2]	Microsomal clearance [3] [µL/min/mg]	Microsomal clearance [4] [µL/min/mg]	pIC50 [5]	pIC50 [6]	pIC50 [7]	other results
Cl.Cn1c(=O)c2c(cc(N3CCC[C@@](C)(N)C3)n2Cc2cc(F)ccc2Cl)n(C)c1=O	< 5.00	< 5.00	82	46	4.99	< 4.40	5.47	
Cc1ccc(F)cc1Cn1c(N2CCC[C@@](C)(N)C2)cc2ncn(C)c(=O)c21.Cl	< 5.00	< 5.00	48	264	4.92	< 4.40	4.84	
CCn1c(=O)n(C)c(=O)c2c1cc(N1CCC[C@@](C)(N)C1)n2Cc1cc(F)ccc1C#N.Cl	< 5.00	< 5.00	21	< 10	5.03	4.57	6.40	
Cl.Cn1c(=O)c2c(cc(N3CCC[C@@](C)(N)C3)n2Cc2cc(F)ccc2Cl)n(CCCO)c1=O	< 5.00	< 5.00	16	17	5.11	< 4.40	6.70	
Cn1c(=O)c2c(cc(N3CCC[C@@](C)(N)C3)n2Cc2ccccc2C#N)n(C)c1=O	< 5.00	< 5.00						logP [8]: 0.28
Cc1ccc(F)cc1Cn1c(N2CCC[C@@](C)(N)C2)cc2c1c(=O)n(C)c(=O)n2C.Cl	< 5.00	< 5.00	56	13	4.69	< 4.40	< 4.40	Tmax [9]: 3 h; Vd [10]: 14.4 L/kg; clearance [11]: 3.09 L/h/kg; fraction unbound [12]: 0.049; half-life [13]: 4.69 h; inhibition [14]: Active; bioavailability [15]: 69.3%; inhibition [16]: Active

More lines, main results first:

pIC50 [1]	pIC50 [2]	Microsomal clearance [3] [µL/min/mg]	Microsomal clearance [4] [µL/min/mg]	pIC50 [5]	pIC50 [6]	pIC50 [7]	Structure (SMILES)	other results
< 5.00	< 5.00						Cn1cnc2cc(N3CCC[C@@](C)(N)C3)n(Cc3cc(F)ccc3C#N)c2c1=O	
< 5.00	< 5.00						Cn1cnc2cc(N3CCC[C@@](C)(N)C3)n(Cc3ccccc3C#N)c2c1=O	
< 5.00	< 5.00						CCOCCCn1c(=O)n(C)c(=O)c2c1cc(N1CCC[C@@](C)(N)C1)n2Cc1cc(F)ccc1Cl	
< 5.00	< 5.00						Cn1cnc2cc(N3CCC[C@@](C)(N)C3)n(Cc3cc(F)ccc3Cl)c2c1=O	
< 5.00	< 5.00	19	< 10	4.87	4.58	> 6.78	CN(C)C(=O)Cn1c(=O)n(C)c(=O)c2c1cc(N1CCC[C@@](C)(N)C1)n2Cc1cc(F)ccc1Cl.Cl	
